Compound activity from PubChem.
TPT1 inhibitor: C. albicans TPT1 enzyme inhibition; hit rate 0.81% among 300,000; AID 1962; recombinant caTPT1, FP RNA substrate dephosphorylation; inhibition, % at 5 µM;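 active = inhibition above the mean of all tested compounds plus 3 SD, set per screening campaign, cut at about 24% in these data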;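 note: plate controls were DMSO alone for no effect and ferristatin control at 100 nM for full effect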
Neddylation inh: inhibitors of human cullin neddylation. P61081+Q13564. AID 651699. TR-FRET cullin neddylation, biochemical. hit rate 0.58% among 360,000. inhibition, % at 25 µM; in the data active = inhibition above about 36%
Rin1-Abl PPI inh: blocks binding of human Rin1 to Abl. hit rate 0.4% among 360,000. inhibition, % at 7.35 µM. TR-FRET Rin1/Abl binding, biochemical; in the data active = inhibition above about 5%, passing the limit was not always enough
CSN deneddyl inh: CSN deneddylation inhibition. Q92905. Purified CSN, SCF-Nedd8-OG deneddylation, fluorescence polarization. inhibition, % at 12.5 µM. hit rate 0.38% among 360,000;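 active = pattern-corrected inhibition above about 35%, with an unprinted fluorescence ratio check between 0.5 and 1.5, limit read from the data, passing the limit was not always enough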;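 note: 0% = enzyme with substrate and 100% = substrate without enzyme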
Target sequence (Q92905 whole entry, looked up, one chain of several): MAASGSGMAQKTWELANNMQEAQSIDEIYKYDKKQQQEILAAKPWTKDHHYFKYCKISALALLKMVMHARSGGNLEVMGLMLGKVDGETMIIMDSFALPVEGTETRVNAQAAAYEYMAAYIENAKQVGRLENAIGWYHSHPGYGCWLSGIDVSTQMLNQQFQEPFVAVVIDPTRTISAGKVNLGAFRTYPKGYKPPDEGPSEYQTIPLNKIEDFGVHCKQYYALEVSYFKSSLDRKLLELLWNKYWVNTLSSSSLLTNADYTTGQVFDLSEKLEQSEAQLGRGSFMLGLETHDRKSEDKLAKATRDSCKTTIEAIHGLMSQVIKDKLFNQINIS
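Material: purified human Csn5 enzyme expressed in HEK293T cells / Medium: Tris buffer pH 7.5, NaCl, DTT, Tween-20, trehalose, ovalbumin / Compound dosing: 12.5 µM single point / Schedule: 90 min incubation of compound, enzyme and substrate at room temperature / Signal: fluorescence polarization of the substrate / Control set: no-enzyme wells high, enzyme-with-substrate wells low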
Rpn11 block: blocks the human proteasome subunit Rpn11. O00487. human 26S proteasome, Ub4-pepOG fluorescence polarization; 20S core pre-blocked with epoxomicin. inhibition, % at 20 µM. hit rate 0.59% among 360,000. AID 588493;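 active = inhibition at 20 µM, scaled to each plate's controls, above about 33%, limit read from the data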
Target sequence (O00487 whole entry, looked up): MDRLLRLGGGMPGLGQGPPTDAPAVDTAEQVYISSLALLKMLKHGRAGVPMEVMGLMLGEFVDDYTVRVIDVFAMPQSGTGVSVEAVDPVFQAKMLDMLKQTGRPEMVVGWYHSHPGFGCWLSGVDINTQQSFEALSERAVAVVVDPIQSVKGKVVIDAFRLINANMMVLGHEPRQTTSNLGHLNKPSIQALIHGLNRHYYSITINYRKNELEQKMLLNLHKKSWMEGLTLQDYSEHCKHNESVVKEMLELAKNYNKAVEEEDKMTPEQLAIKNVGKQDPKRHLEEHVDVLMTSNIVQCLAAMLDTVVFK
HNF4A DNA FP: change in binding of human HNF4 alpha to DNA; hit rate 0.3% among 360,000; P41235; HNF4a-FITC DNA binding, fluorescence polarization, 1 h; AID 1224865; activity change, % at 10 µM; in the data active = activity change above about 30%, passing the limit was not always enough
Neddyl inh conf: confirmation of human cullin neddylation inhibitors; hit rate 13% among 1,800; calls only at 25 µM; TR-FRET cullin neddylation biochemical assay; shares compounds with Neddylation inh; AID 652217; in the data active = inhibition above about 40%;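 note: neddylation substrate is the cullin 1 ring ligase complex with SKP2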
An asterisk follows results filed as active; i = inactive; / = no result shown; + = active, no number. Rows were chosen to be rich in hits. Some 2.4% of all compounds tested hit in one or more screens of this group.

SMILES	TPT1 inhibitor	Neddylation inh	Rin1-Abl PPI inh	CSN deneddyl inh	Rpn11 block	HNF4A DNA FP	Neddyl inh conf
COC(=O)C1CCN(c2nc3ccccc3nc2C(C#N)C(=O)OCC(C)C)CC1 (stereo not drawn)	0.7	41.0*	-2.2	2.3	-3.1	-4.5	i
O=c1cc(-c2c(F)c(F)c(F)c(F)c2F)oc2ccccc12	-0.5	-25.2	-3.4	6.8	0.8	0.8	/
O=C(NNC(=O)c1csc(-c2cnccc2C(F)(F)F)n1)c1ccc(C(F)(F)F)cc1	2.1	42.1*	2.4	5.5	7.9	4.8	i
CN(C)c1cccc(C(=O)NCc2ccccc2)c1	0.8	40.6*	-0.1	-2.2	-6.7	2.5	i
CCc1ccc(-c2cnc3nc[nH]c(=O)c3n2)cc1	-2.7	58.5*	-2.4	2.4	-4.3	-1.1	+
Cc1csc(N2CCN(c3cc4c(cc3Cl)nc(-c3ccncc3)n4CCCN3CCCC3)CC2)n1	0.1	29.8*	-0.4	-0.2	-9.3	10.4	i
CC(C)(C)NC(=O)C(c1ccnc2ccccc12)n1c(=O)c(-c2ccccc2)nc2ccccc21 (stereo not drawn)	/	45.2*	/	-4.5	/	15.4	i
COc1cccc(C(C[N+](=O)[O-])c2c(C)[nH]n(-c3ccccc3)c2=O)c1 (stereo not drawn)	0.8	0.8	3.2	11.3	8.8	-0.8	/
N#Cc1nc(-c2ccco2)oc1NCc1ccccc1Cl	-3.1	39.4*	1.0	-8.4	-3.4	-0.5	i
CCSc1nnc(-c2ccc(S(=O)(=O)N3CCOCC3)cc2)n1C	-0.6	39.4*	-0.8	-7.3	-2.6	0.2	i
COc1ccc([C@H]2CC(=O)C=C(c3cccc(Cl)c3)C2)cc1	/	-39.5	0.7	2.9	-5.8	4.8	/
COc1cc(/C=N/n2c(-c3ccc4c(c3)NC(=O)CO4)csc2=Nc2cccc(C)c2)ccc1O	-0.6	21.7	-1.2	3.6	-0.7	5.1	/
COc1cccc(Nc2ccccc2C(=O)O)c1	1.2	3.4	-6.7	-1.9	-3.9	-2.2	/
C#CCOCCOCCOCCNc1nc(N2CCN(C(=O)CCCCCCCCCCNC(=O)[C@H](CCCCN)n3cc(C[C@@H](C)CC)nn3)CC2)nc(N2CCN(C(=O)CCCCCCCCCCNC(=O)[C@H](CCCN=C(N)N)n3cc(C[C@@H](C)CC)nn3)CC2)n1	-1.5	-2.9	11.4	137.1*	127.5*	213.3	/
COc1ccc(C(C(=O)NCC2CCCO2)N(C(=O)c2snc(C(N)=O)c2N)c2ccccc2)cc1OC (stereo not drawn)	/	50.1*	0.4	-0.5	-0.6	1.9	+
COc1cc(/C=N/NC(=O)c2ccccc2)ccc1O	3.2	-17.6	0.6	5.6	3.3	-2.6	/
Cc1c(OCc2nn[nH]n2)ccc2c3c(c(=O)oc12)CCC(C)C3 (stereo not drawn)	-1.6	47.0*	-3.7	3.6	-4.3	-5.4	i
Cc1ccc(S(=O)(=O)N2CCCCC2)cc1C(=O)NC1CCCCC1	3.8	-5.0	-1.9	-1.1	14.9	-4.7	/
Cc1ccc(C)c(SCC(=O)OC/C(O)=C(\C#N)c2nc3ccccc3[nH]2)c1	/	-16.7	2.5	10.8	22.3	12.2	/
O=C1OCCC1Sc1nc(-c2ccccc2)cs1 (stereo not drawn)	-10.4	1.3	1.1	0.2	1.8	0.2	/
Cc1nn(C)c2nc(-c3cccs3)cc(C(F)(F)F)c12	-2.7	45.2*	3.5	-12.9	-1.9	0.3	i
COC(=O)/C(C#N)=C/c1c(Oc2cccc(C)c2C)nc2ccccn2c1=O	-3.6	-0.6	-1.1	-3.7	-2.9	-2.0	/
CN1CCN(c2cc(N3CCN(C(=O)c4ccco4)CC3)c3c4c(onc24)-c2ccccc2C3=O)CC1	-9.4	-26.0	-15.5	7.3	/	9.7	/
C=CCN(CC=C)Cc1c(C)[nH]c2ccc(C(=O)OCC)cc2c1=O	2.4	44.0*	-1.0	6.3	1.4	4.5	i
COc1cc(C(=O)N2CCSCC2)ccc1OC1CCN(C(C)=O)CC1	-4.9	10.3	-1.9	0.1	0.6	8.7	/
SMILES	TPT1 inhibitor	Neddylation inh	Rin1-Abl PPI inh	CSN deneddyl inh	Rpn11 block	HNF4A DNA FP	Neddyl inh conf
COc1cccc(/C=C/C(=O)OCC(=O)c2cc(C)n(CC3CCCO3)c2C)c1OC (stereo not drawn)	-2.6	42.9*	0.6	-1.1	0.3	2.8	i
COc1ccc2cc3cc(C(=O)N4CCCC(C)C4)oc3nc2c1 (stereo not drawn)	-3.3	45.0*	2.0	-1.6	-13.4	-0.6	i
COc1ccc(NC(=O)COC(=O)C2COc3ccccc3O2)cc1OC (stereo not drawn)	/	0.3	-4.0	1.3	1.9	1.4	/
O=C(NCc1ccccc1)c1ccc(Br)cc1Br	-0.1	4.8	-4.0	0.2	4.2	3.5	/
CC1CCCCN1c1cc(C#N)c(C#N)cc1[N+](=O)[O-] (stereo not drawn)	-5.3	-43.3	-9.4	-0.7	3.6	-0.6	/
Nc1ncnc2nc(SCC(=O)Nc3ccccc3F)[nH]c12	-2.9	-1.2	3.1	-3.0	4.0	0.0	/
O=C(CCc1ccccc1)Nc1nnc(-c2ccccn2)o1	-3.0	41.6*	0.9	-2.6	-6.4	-1.9	+
CC1(C(=O)NC2CCCC2)CCC(=O)N1CCc1c[nH]c2ccccc12 (stereo not drawn)	/	4.6	-1.2	2.8	-6.7	-1.3	/
CCCc1c(O)c2ccccc2[nH]c1=O	4.0	37.6*	-2.3	-2.9	-5.1	-0.3	i
COC(=O)C1=C(C)Nc2sc(C(N)=O)c(N)c2C1c1ccncc1 (stereo not drawn)	-0.2	41.9*	1.4	-2.3	-2.9	4.6	i
COc1ccc2nc3n(c(=O)c2c1)-c1ncccc1C(=O)NC3C (stereo not drawn)	/	0.0	-0.9	0.6	-3.9	3.0	/
CCCCC(=O)N1CCN(c2nc3ccc(OCC)cc3s2)CC1	-2.9	-9.4	7.2	62.5*	-6.2	10.7	/
CC1(C)CC2(CCO1)C(Nc1ccccc1)=NC(=S)N2CC(N)=O (stereo not drawn)	2.0	36.3*	-1.1	6.5	-2.7	1.5	i
COc1cc2cc(CN(CCCN3CCOCC3)C(=O)Nc3ccccc3F)c(=O)[nH]c2cc1OC	0.5	40.5*	-3.4	8.1	0.7	-0.8	i
O=C(c1cc2nc(-c3ccccc3)cc(C(F)(F)F)n2n1)N1CCCC1	/	41.4*	-0.5	-2.0	-3.8	1.1	i
COCCNC(=O)C(c1ccc(Cl)cc1)N(CCOC)C(=O)CCC(=O)Nc1ccccn1 (stereo not drawn)	-2.1	4.1	-1.1	3.9	5.1	-4.1	/
COc1cc(C2CC(=O)Nc3cc(C)c(C)cc32)cc(OC)c1OC (stereo not drawn)	-2.5	-3.5	-2.9	-6.4	1.7	1.1	/
CC(OC(=O)CCN1C(=O)C2CC=CCC2C1=O)C(=O)c1ccc(F)cc1 (stereo not drawn)	/	-20.2	-0.2	-3.7	-1.1	4.7	/
